Measurements: ChEMBL document CHEMBL4038305, “Benzoxaborole Antimalarial Agents. Part 5. Lead Optimization of Novel Amide Pyrazinyloxy Benzoxaboroles and Identification of a Preclinical Candidate” (J Med Chem, 2017)

Experiments:
Plasmodium falciparum [1] = experiment: Antimalarial activity against chloroquine-sensitive Plasmodium falciparum 3D7 infected in human erythrocytes assessed as reduction in [3H]-hypoxanthine incorporation preincubated for 24 hrs followed by [3H]-hypoxanthine addition measured after 24 hrs by scintillation counting method; type: functional, cell-based
Summary of the method: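 P. falciparum 3D7 cultures were exposed to the compound for 48 h, with atovaquone as the reference control. IC50 was taken from three replicates.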

Plasmodium falciparum [2] = experiment: Antimalarial activity against chloroquine-resistant Plasmodium falciparum W2 infected in human erythrocytes after 48 hrs by YOYO-1 dye based flow cytometric analysis; type: functional, cell-based; conditions: W2, 48 h
Summary of the method: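 P. falciparum W2 cultures were exposed to the compound for 48 h, with artemisinin and chloroquine as reference controls. IC50 was taken from two independent replicates.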

[3] = Metabolic stability in human hepatocytes at 22 uM after 44 hrs; type: ADME, cell-based, Hepatocyte
Plasmodium berghei [4] = experiment: Antimalarial activity against Plasmodium berghei infected in Swiss Webster mouse assessed as mouse survival rate at 100 mg/kg administered once daily via oral gavage for 4 consecutive days beginning 1 hr after infection measured on day 4 post infection relative to control; type: functional
Summary of the method: (§1)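 Mice given an intraperitoneal injection of P. berghei-infected erythrocytes taken from a previously infected animal. Oral dosing once daily for 4 consecutive days, starting 1 h after infection. Vehicle: polyethylene glycol 300/propylene glycol/water (weight ratio 55/25/20). Percent survival recorded daily from day 4 to day 20. Chloroquine 30 mg/kg and vehicle-only groups served as controls.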

Plasmodium berghei [5] = experiment: Antimalarial activity against Plasmodium berghei infected in Swiss Webster mouse assessed as mouse survival rate at 33 mg/kg administered once daily via oral gavage for 4 consecutive days beginning 1 hr after infection measured on day 4 post infection relative to control; type: functional
Summary of the method: (§2)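 P. berghei-infected erythrocytes taken from a previously infected mouse were injected intraperitoneally. Oral dosing, once daily for 4 consecutive days, began 1 h after infection, in polyethylene glycol 300/propylene glycol/water (55/25/20 by weight). Chloroquine at 30 mg/kg was the positive control, with a vehicle-only group. Percent survival was recorded daily from day 4 to day 20.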

Plasmodium berghei [6] = experiment: Antimalarial activity against Plasmodium berghei infected in Swiss Webster mouse assessed as mouse survival rate at 0.4 mg/kg administered once daily via oral gavage for 4 consecutive days beginning 1 hr after infection measured on day 4 post infection relative to control; type: functional; summary of the method: as §1
Plasmodium berghei [7] = experiment: Antimalarial activity against Plasmodium berghei infected in Swiss Webster mouse assessed as mouse survival rate at 0.1 mg/kg administered once daily via oral gavage for 4 consecutive days beginning 1 hr after infection measured on day 4 post infection relative to control; type: functional; summary of the method: as §1
Plasmodium berghei [8] = experiment: Antimalarial activity against Plasmodium berghei infected in Swiss Webster mouse assessed as mouse survival rate at 3.7 mg/kg administered once daily via oral gavage for 4 consecutive days beginning 1 hr after infection measured on day 5 post infection relative to control; type: functional; summary of the method: as §2
Plasmodium berghei [9] = experiment: Antimalarial activity against Plasmodium berghei infected in Swiss Webster mouse assessed as mouse survival rate at 0.4 mg/kg administered once daily via oral gavage for 4 consecutive days beginning 1 hr after infection measured on day 5 post infection relative to control; type: functional; summary of the method: as §1
Plasmodium berghei [10] = experiment: Antimalarial activity against Plasmodium berghei infected in Swiss Webster mouse assessed as mouse survival rate at 100 mg/kg administered once daily via oral gavage for 4 consecutive days beginning 1 hr after infection measured on day 6 post infection relative to control; type: functional; summary of the method: as §1
Plasmodium berghei [11] = experiment: Antimalarial activity against Plasmodium berghei infected in Swiss Webster mouse assessed as mouse survival rate at 33 mg/kg administered once daily via oral gavage for 4 consecutive days beginning 1 hr after infection measured on day 6 post infection relative to control; type: functional; summary of the method: as §2
Plasmodium berghei [12] = experiment: Antimalarial activity against Plasmodium berghei infected in Swiss Webster mouse assessed as mouse survival rate at 11 mg/kg administered once daily via oral gavage for 4 consecutive days beginning 1 hr after infection measured on day 6 post infection relative to control; type: functional; summary of the method: as §2
Plasmodium berghei [13] = experiment: Antimalarial activity against Plasmodium berghei infected in Swiss Webster mouse assessed as mouse survival rate at 0.1 mg/kg administered once daily via oral gavage for 4 consecutive days beginning 1 hr after infection measured on day 6 post infection relative to control; type: functional; summary of the method: as §1
Plasmodium berghei [14] = experiment: Antimalarial activity against Plasmodium berghei infected in Swiss Webster mouse assessed as mouse survival rate at 11 mg/kg administered once daily via oral gavage for 4 consecutive days beginning 1 hr after infection measured on day 7 post infection relative to control; type: functional; summary of the method: as §2
Plasmodium berghei [15] = experiment: Antimalarial activity against Plasmodium berghei infected in Swiss Webster mouse assessed as mouse survival rate at 3.7 mg/kg administered once daily via oral gavage for 4 consecutive days beginning 1 hr after infection measured on day 7 post infection relative to control; type: functional; summary of the method: as §2
Plasmodium berghei [16] = experiment: Antimalarial activity against Plasmodium berghei infected in Swiss Webster mouse assessed as mouse survival rate at 0.4 mg/kg administered once daily via oral gavage for 4 consecutive days beginning 1 hr after infection measured on day 7 post infection relative to control; type: functional; summary of the method: as §1
Plasmodium berghei [17] = experiment: Antimalarial activity against Plasmodium berghei infected in Swiss Webster mouse assessed as mouse survival rate at 100 mg/kg administered once daily via oral gavage for 4 consecutive days beginning 1 hr after infection measured on day 8 post infection relative to control; type: functional; summary of the method: as §1
Plasmodium berghei [18] = experiment: Antimalarial activity against Plasmodium berghei infected in Swiss Webster mouse assessed as mouse survival rate at 33 mg/kg administered once daily via oral gavage for 4 consecutive days beginning 1 hr after infection measured on day 8 post infection relative to control; type: functional; summary of the method: as §2
Plasmodium berghei [19] = experiment: Antimalarial activity against Plasmodium berghei infected in Swiss Webster mouse assessed as mouse survival rate at 11 mg/kg administered once daily via oral gavage for 4 consecutive days beginning 1 hr after infection measured on day 8 post infection relative to control; type: functional; summary of the method: as §2
Plasmodium berghei [20] = experiment: Antimalarial activity against Plasmodium berghei infected in Swiss Webster mouse assessed as mouse survival rate at 100 mg/kg administered once daily via oral gavage for 4 consecutive days beginning 1 hr after infection measured on day 9 post infection relative to control; type: functional; summary of the method: as §1
Plasmodium berghei [21] = experiment: Antimalarial activity against Plasmodium berghei infected in Swiss Webster mouse assessed as mouse survival rate at 100 mg/kg administered once daily via oral gavage for 4 consecutive days beginning 1 hr after infection measured on day 11 post infection relative to control; type: functional; summary of the method: as §1
Plasmodium berghei [22] = experiment: Antimalarial activity against Plasmodium berghei infected in Swiss Webster mouse assessed as mouse survival rate at 33 mg/kg administered once daily via oral gavage for 4 consecutive days beginning 1 hr after infection measured on day 11 post infection relative to control; type: functional; summary of the method: as §2
Plasmodium berghei [23] = experiment: Antimalarial activity against Plasmodium berghei infected in Swiss Webster mouse assessed as mouse survival rate at 33 mg/kg administered once daily via oral gavage for 4 consecutive days beginning 1 hr after infection measured on day 12 post infection relative to control; type: functional; summary of the method: as §2
Plasmodium berghei [24] = experiment: Antimalarial activity against Plasmodium berghei infected in Swiss Webster mouse assessed as mouse survival rate at 100 mg/kg administered once daily via oral gavage for 4 consecutive days beginning 1 hr after infection measured on day 13 post infection relative to control; type: functional; summary of the method: as §1
Plasmodium falciparum [25] = experiment: Antimalarial activity against Plasmodium falciparum 3D7 0087/N9 infected in NOD/SCID IL2R gamma null mouse assessed as reduction in parasitemia administered once daily via oral gavage for 4 consecutive days measured on day 4 post infection; type: functional; conditions: 3D7 0087/N9, po, 96 h
Summary of the method: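 Human-erythrocyte-engrafted NODscidIL2Rγnull mice carrying P. falciparum Pf3D70087/N9 in peripheral blood; compound given orally once daily for four consecutive days.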

Plasmodium berghei [26] = experiment: Antimalarial activity against Plasmodium berghei infected in Swiss Webster mouse assessed as mouse survival rate administered once daily via oral gavage for 4 consecutive days beginning 1 hr after infection measured on day 4 post infection; type: functional; summary of the method: as §1

SMILES | IC50 (Plasmodium falciparum [1]) | IC50 (Plasmodium falciparum [2]) | Stability [3] | survival at 100 mg/kg (Plasmodium berghei [4]) | survival at 33 mg/kg (Plasmodium berghei [5]) | survival at 0.4 mg/kg (Plasmodium berghei [6]) | survival at 0.1 mg/kg (Plasmodium berghei [7]) | survival at 3.7 mg/kg (Plasmodium berghei [8]) | survival at 0.4 mg/kg (Plasmodium berghei [9]) | survival at 100 mg/kg (Plasmodium berghei [10]) | survival at 33 mg/kg (Plasmodium berghei [11]) | survival at 11 mg/kg (Plasmodium berghei [12]) | survival at 0.1 mg/kg (Plasmodium berghei [13]) | survival at 11 mg/kg (Plasmodium berghei [14]) | survival at 3.7 mg/kg (Plasmodium berghei [15]) | survival at 0.4 mg/kg (Plasmodium berghei [16]) | survival at 100 mg/kg (Plasmodium berghei [17]) | survival at 33 mg/kg (Plasmodium berghei [18]) | survival at 11 mg/kg (Plasmodium berghei [19]) | survival at 100 mg/kg (Plasmodium berghei [20]) | also measured
Cc1c(Oc2cnc(C(=O)N3CC(O)(C(C)C)C3)cn2)ccc2c1B(O)OC2 | 0.057 µM | 0.0407 µM | Stable | 100% | 100% | 100% | 100% | 100% | 100% | 100% | 100% | 100% | 100% | 60% | 0% | 0% | 100% | 100% | 60% | 100% | survival at 100 mg/kg (Plasmodium berghei [21]): 100%; survival at 33 mg/kg (Plasmodium berghei [22]): 100%; survival at 33 mg/kg (Plasmodium berghei [23]): 100%; survival at 100 mg/kg (Plasmodium berghei [24]): 100%; ED90 (Plasmodium falciparum [25]): < 5 mg/kg; ED90 (Plasmodium berghei [26]): 4.5 mg/kg
Cc1c(Oc2cnc(C(=O)N3CC(C)(O)C3)cn2)ccc2c1B(O)OC2 | 0.043 µM | 0.0326 µM | Stable | 100% | 100% | 100% | 100% | 100% | 100% | 100% | 100% | 100% | 100% | 100% | 60% | 0% | 100% | 100% | 100% | 100% | survival at 100 mg/kg (Plasmodium berghei [21]): 100%; survival at 33 mg/kg (Plasmodium berghei [22]): 100%; survival at 33 mg/kg (Plasmodium berghei [23]): 100%; survival at 100 mg/kg (Plasmodium berghei [24]): 100%; ED90 (Plasmodium falciparum [25]): 0.85 mg/kg; ED90 (Plasmodium berghei [26]): 1.9 to 1.92 mg/kg
